For one data set, the system named is Mus musculus. Put plainly: Hypothermia in mice after peroral administration. In kind it is functional.
Data set [1] relates to Rattus norvegicus. In words: Compound was assessed for its ability to produce catalepsy in rats; Dose administered perorally is 12 mg/kg; Group score is 8-15. In kind it is functional. The following applies: route oral. Summed up:
(§1)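 Groups of eight Lilly Wistar rats (180–190 g) were dosed orally, then checked at 0.5, 1, 1.5, 2, 3, 4 and 5 h. Front paws were placed on a 1.5-cm rod 7 cm above the table, and hold time was recorded up to 20 min. Each rat was scored 0–5 and its maximum scores were summed per group (maximum 40), then graded 0–4.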

The subject of data set [2] is Rattus norvegicus. Put plainly: Compound was assessed for its ability to block a conditioned avoidance response; Dose administered perorally is 6 mg/kg; 51-75%block. In kind it is functional. The following applies: route oral. The method, boiled down:
(§2)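 Lilly Wistar rats (120–130 g) trained in a shuttle box to cross on a 5-s buzzer, with mild shock if no response within 1 s of buzzer end. Only rats with a high conditioned response were used. Groups of five were dosed orally 1 h 50 min before the session, then habituated 10 min and tested 20 min. Shocks were scored as % of stimuli and graded 0–5.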

A short description of data set [3]: Lethal dose in mice after perorla administration. In kind it is toxicity, organism-based. The following applies: mouse, in vivo, po.
Data set [4] deals with Rattus norvegicus. Put plainly: Compound was assessed for its ability to produce catalepsy in rats; Dose administered perorally is 25 mg/kg; Group score is 8-15. The data set is classed as functional. The following applies: route oral. Summed up: as §1
Data set [5] relates to Rattus norvegicus. Put plainly: Compound was assessed for its ability to block a conditioned avoidance response; Dose administered perorally is 40 mg/kg; 26-30%block. The data set is classed as functional. Conditions: route oral. Summed up:
as §2

The test system of data set [6] is Rattus norvegicus. In words: Compound was assessed for its ability to block a conditioned avoidance response; Dose administered perorally is 20 mg/kg; no significant effect (0-25%block). The data set is classed as functional. Conditions: route oral. Summed up:
as §2

Data set [7] has as its system Rattus norvegicus. In words: Compound was assessed for its ability to produce catalepsy in rats; Dose administered perorally is 50 mg/kg; Group score is 8-15. The data set is classed as functional. The following applies: route oral. Summed up: as §1
Data set [8] deals with Rattus norvegicus. Put plainly: Compound was assessed for its ability to produce catalepsy in rats; Dose administered perorally is 60 mg/kg; Group score is 8-15. In kind it is functional. The following applies: route oral. Summed up: as §1
Data set [9] deals with Rattus norvegicus. Put plainly: Compound was assessed for its ability to produce catalepsy in rats; Dose administered subcutaneously is 30 mg/kg; Group score is 4-7. In kind it is functional. The following applies: route subcutaneous.
Data set [10] relates to Rattus norvegicus. In words: Compound was assessed for its ability to block a conditioned avoidance response; Dose administered intraperitoneally is 20 mg/kg; 26-30%block. The data set is classed as functional. Conditions: route intraperitoneal. Summed up: (§3)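 Shuttle-box conditioned avoidance in Lilly Wistar rats (120–130 g) pretrained to a 5-s buzzer with mild shock after a 1-s failure to respond. Groups of five had 10-min habituation and a 20-min test. Block was taken as shocks received as % of buzzer presentations and graded 0–5. Maximum dose was half the rotarod-disruption ED₅₀.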

For data set [11], the system named is Rattus norvegicus. Put plainly: Compound was assessed for its ability to produce catalepsy in rats; Dose administered perorally is 25 mg/kg; Group score is 16-30. The data set is classed as functional. The following applies: route oral. The method, boiled down:
as §1

The test system of data set [12] is Rattus norvegicus. In words: Compound was assessed for its ability to block a conditioned avoidance response; Dose administered perorally is 10 mg/kg; 51-75%block. The following applies: route oral. The data set is classed as functional. Summed up: as §2
For data set [13], the system named is Rattus norvegicus. Put plainly: Compound was assessed for its ability to block a conditioned avoidance response; Dose administered perorally is 10 mg/kg; 31-50%block. The data set is classed as functional. Conditions: route oral. Summed up:
as §2

For data set [14], the system named is Rattus norvegicus. In words: Compound was assessed for its ability to produce catalepsy in rats; Dose administered perorally is 12.5 mg/kg; Group score is 8-15. The data set is classed as functional. Conditions: route oral. Summed up: as §1
In data set [15] the test system is Rattus norvegicus. In words: Compound was assessed for its ability to block a conditioned avoidance response; Dose administered intraperitoneally is 40 mg/kg; 26-30%block. The data set is classed as functional. The following applies: route intraperitoneal. Summed up: as §3
In data set [16] the test system is Rattus norvegicus. In words: Compound was assessed for its ability to block a conditioned avoidance response; Dose administered intraperitoneally is 50 mg/kg; 26-30%block. The following applies: route intraperitoneal. The data set is classed as functional. Summed up:
as §3

Data set [17] relates to Rattus norvegicus. Put plainly: Compound was assessed for its ability to block a conditioned avoidance response; Dose administered perorally is 30 mg/kg; Complete block of conditioned & unconditioned response. In kind it is functional. The following applies: route oral. The method, boiled down:
as §2

The subject of data set [18] is Rattus norvegicus. Put plainly: Compound was assessed for its ability to produce catalepsy in rats; Dose administered perorally is 16 mg/kg; Group score is 4-7. The data set is classed as functional. Conditions: route oral. Summed up: as §1
The test system of data set [19] is Rattus norvegicus. In words: Compound was assessed for its ability to produce catalepsy in rats; Dose administered perorally is 10 mg/kg; Group score is 8-15. The data set is classed as functional. The following applies: route oral. The method, boiled down: as §1
Data set [20] has as its system Rattus norvegicus. Put plainly: Compound was assessed for its ability to block a conditioned avoidance response; Dose administered perorally is 10 mg/kg; 76-99%block. In kind it is functional. Conditions: route oral. The method, boiled down: as §2
Data set [21] concerns Rattus norvegicus. In words: Compound was assessed for its ability to block a conditioned avoidance response; Dose administered perorally is 25 mg/kg; 26-30%block. The data set is classed as functional. The following applies: route oral, in the assay text read “31-50%block” for “26-30%block”. Summed up: as §2

Compound `CCc1cc2c(s1)Nc1ccc(F)cc1N=C2N1CCN(C)CC1` came in with an EDmin in the data set on Mus musculus of 6.25 mg/kg. For the same compound, the results for the Activity in the data set on Rattus norvegicus [1] and with Rattus norvegicus [2] were 2 and 3, respectively. For the same compound, the median lethal dose (LD50) (usually the dose at which mortality reaches 50%) in data set [3] is above 200 mg/kg.
In turn, `CCc1cc2c(s1)Nc1ccc(F)cc1N=C2N1CCN(Cc2ccccc2)CC1` had an EDmin in the data set with Mus musculus of 200 mg/kg. The results for the Activity in the data set with Rattus norvegicus [4] and with Rattus norvegicus [5] were 2 and 1, respectively. This compound also registered an LD50 in [3] above 400 mg/kg.
Turning to `CC(=O)c1cc2c(s1)Nc1ccc(F)cc1N=C2N1CCN(C)CC1`, the Activity in the data set on Rattus norvegicus [6] is 0; in the data set on Rattus norvegicus [7], 2. The EDmin with Mus musculus came to 12.5 mg/kg. In data set [3], this compound showed an LD50 of 200 mg/kg.
In the case of `CCc1cc2c(s1)Nc1ccc(F)cc1N=C2N1CCNCC1`, the Activity in the data set with Rattus norvegicus [8] is recorded as 2; with Rattus norvegicus [9] it was 1; in the data set with Rattus norvegicus [10], 1. In the data set with Mus musculus, the EDmin is 100 mg/kg. Besides, the LD50 in data set [3] is above 800 mg/kg.
Regarding `CCc1cc2c(s1)Nc1cc(F)c(F)cc1N=C2N1CCN(C)CC1`, in the data set with Mus musculus, the EDmin is 6.25 mg/kg. The Activity in the data set with Rattus norvegicus [11] and with Rattus norvegicus [12] was 3 in each case. This compound also displayed a 50% lethal dose (LD50) in data set [3] of 300 mg/kg.
`CCc1cc2c(s1)Nc1ccc(F)cc1N=C2N1CCN(CCCO)CC1`: the Activity with Rattus norvegicus [13] and in the data set with Rattus norvegicus [14] was 2 throughout. The same compound returned an EDmin in the data set with Mus musculus of 25 mg/kg. Also, the median lethal dose (LD50) in data set [3] was 400 mg/kg.
The compound `CCc1cc2c(s1)Nc1ccc(F)cc1N=C2NCCN(C)C` showed an EDmin in the data set on Mus musculus of 200 mg/kg. In addition, the Activity in the data set with Rattus norvegicus [15] came to 1. The same compound showed an LD50 in data set [3] of 400 mg/kg.
As for `CCc1cc2c(s1)Nc1ccc(F)cc1N=C2NCCCN(C)C`, the EDmin in the data set with Mus musculus is above 400 mg/kg. In the data set with Rattus norvegicus [16], the Activity is 1. Besides, the 50% lethal dose (LD50) in data set [3] is above 800 mg/kg.
On to `CN1CCN(C2=Nc3cc(F)ccc3Nc3sccc32)CC1`, for which, in the data set on Rattus norvegicus [17], the Activity was 5. Also, the EDmin in the data set on Mus musculus is 25 mg/kg. The same compound gave an LD50 in [3] above 200 mg/kg.
`CCc1cc2c(s1)Nc1ccccc1N=C2N1CCN(C)CC1`: the Activity in the data set on Rattus norvegicus [13] worked out at 2; with Rattus norvegicus [18], 1. The compound further yielded an EDmin in the data set with Mus musculus of 25 mg/kg. Moreover, the 50% lethal dose (LD50) in data set [3] worked out at 150 mg/kg.
In the data set on Mus musculus, `CC(C)c1cc2c(s1)Nc1ccc(F)cc1N=C2N1CCN(C)CC1` registered an EDmin of 6.25 mg/kg. Further, the Activity with Rattus norvegicus [19] is given as 2; in the data set on Rattus norvegicus [20], 4. Further, the LD50 in data set [3] came out at 50 mg/kg.
As for `CCc1cc2c(s1)Nc1cc(C)ccc1N=C2N1CCN(C)CC1`, the Activity in the data set on Rattus norvegicus [21] and in the data set on Rattus norvegicus [7] was 2 each time. In addition, the EDmin in the data set with Mus musculus amounted to 50 mg/kg. The LD50 in data set [3] was 150 mg/kg.
